The source made the active and inactive calls.
Columns and labels:
[1] = biological target: Alpha-1D adrenergic receptor (Homo sapiens, UniProt P25100); assay: Displacement of [3H]prazosin form human recombinant Alpha-1D adrenergic receptor
[2] = biological target: 5-hydroxytryptamine receptor 4 (Mus musculus) (UniProt P97288); assay: Agonist activity at mouse 5HT4a receptor expressed in african green monkey COS7 cells assessed as cAMP release relative to serotonin; type: functional, cell-based; conditions: COS-7
5-hydroxytryptamine receptor 4 (Mus musculus), sequence (P97288 whole entry): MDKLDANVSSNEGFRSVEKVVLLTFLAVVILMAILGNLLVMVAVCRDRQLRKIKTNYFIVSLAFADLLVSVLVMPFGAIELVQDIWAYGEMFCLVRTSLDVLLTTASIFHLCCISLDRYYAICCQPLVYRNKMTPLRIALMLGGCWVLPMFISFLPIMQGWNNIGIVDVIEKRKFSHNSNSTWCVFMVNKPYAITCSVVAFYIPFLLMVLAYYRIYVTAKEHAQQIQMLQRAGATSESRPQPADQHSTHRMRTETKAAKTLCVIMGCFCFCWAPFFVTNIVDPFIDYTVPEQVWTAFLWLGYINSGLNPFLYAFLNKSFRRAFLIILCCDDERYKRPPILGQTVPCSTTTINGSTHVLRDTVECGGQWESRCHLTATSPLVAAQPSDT
In short: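 Mouse 5-HT4(a) receptor transfected by electroporation into COS-7 cells (560 fmol/mg protein). Cells labelled 2 h at 37 °C with [3H]adenine, then exposed to increasing concentrations of test agent in 0.75 mM IBMX and 0.1 µM forskolin. cAMP measured as [3H]ATP→[3H]cAMP conversion after Dowex/alumina separation. Expressed as % of maximal 5-HT stimulation over basal. Mean of four independent experiments.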

[3] = biological target: T1, 5-hydroxytryptamine receptor 2C (Homo sapiens, UniProt P28335); assay: Displacement of [3H]mesulergine from human recombinant 5HT2C receptor
T1 sequence (P28335 whole entry): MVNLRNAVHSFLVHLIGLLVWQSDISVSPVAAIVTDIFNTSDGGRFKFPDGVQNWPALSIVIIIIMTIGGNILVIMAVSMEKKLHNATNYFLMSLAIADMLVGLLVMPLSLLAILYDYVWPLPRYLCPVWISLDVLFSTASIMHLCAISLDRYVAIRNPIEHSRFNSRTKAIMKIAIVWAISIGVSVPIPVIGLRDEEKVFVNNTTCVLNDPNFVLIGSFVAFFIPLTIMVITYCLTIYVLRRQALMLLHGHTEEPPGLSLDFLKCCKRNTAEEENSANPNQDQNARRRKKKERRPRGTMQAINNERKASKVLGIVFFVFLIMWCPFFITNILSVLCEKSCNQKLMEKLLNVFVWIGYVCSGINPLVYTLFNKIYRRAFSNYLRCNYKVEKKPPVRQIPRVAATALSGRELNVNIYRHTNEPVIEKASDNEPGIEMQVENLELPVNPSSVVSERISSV

[4] = biological target: Alpha-1B adrenergic receptor (Homo sapiens, UniProt P35368); assay: Displacement of [3H]prazosin form human recombinant Alpha-1B adrenergic receptor
Alpha-1B adrenergic receptor, sequence (P35368 whole entry): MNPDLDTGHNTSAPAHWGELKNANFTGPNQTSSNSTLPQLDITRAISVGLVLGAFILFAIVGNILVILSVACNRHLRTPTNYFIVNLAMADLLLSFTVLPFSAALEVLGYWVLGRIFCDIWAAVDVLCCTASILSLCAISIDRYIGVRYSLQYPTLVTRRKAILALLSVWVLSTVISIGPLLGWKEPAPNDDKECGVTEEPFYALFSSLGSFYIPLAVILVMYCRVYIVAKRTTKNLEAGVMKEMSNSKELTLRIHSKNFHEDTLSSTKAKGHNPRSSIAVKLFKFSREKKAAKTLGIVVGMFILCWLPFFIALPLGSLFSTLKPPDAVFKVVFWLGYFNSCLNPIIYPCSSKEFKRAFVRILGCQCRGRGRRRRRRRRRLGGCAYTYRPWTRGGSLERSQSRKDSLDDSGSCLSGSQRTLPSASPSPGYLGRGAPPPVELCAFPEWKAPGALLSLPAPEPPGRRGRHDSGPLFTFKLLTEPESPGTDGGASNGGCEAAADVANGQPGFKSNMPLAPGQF

[5] = biological target: T2, 5-hydroxytryptamine receptor 1A (Homo sapiens, UniProt P08908); assay: Displacement of [3H]8OH-DPAT from human recombinant 5HT1A receptor
T2 sequence (P08908 whole entry): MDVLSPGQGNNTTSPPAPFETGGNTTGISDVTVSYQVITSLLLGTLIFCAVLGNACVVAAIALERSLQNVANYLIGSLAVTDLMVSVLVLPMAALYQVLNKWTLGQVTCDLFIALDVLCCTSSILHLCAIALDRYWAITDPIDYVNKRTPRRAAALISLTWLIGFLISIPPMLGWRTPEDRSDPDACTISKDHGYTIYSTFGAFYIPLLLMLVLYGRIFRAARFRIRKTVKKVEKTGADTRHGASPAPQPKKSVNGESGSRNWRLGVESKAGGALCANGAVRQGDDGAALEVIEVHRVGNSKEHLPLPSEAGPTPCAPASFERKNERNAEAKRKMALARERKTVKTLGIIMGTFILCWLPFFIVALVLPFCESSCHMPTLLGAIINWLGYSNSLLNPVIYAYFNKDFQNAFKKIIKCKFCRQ

[6] = biological target: 5-hydroxytryptamine receptor 6 (Homo sapiens, UniProt P50406); assay: Displacement of [3H]LSD form human recombinant 5HT6 receptor
5-hydroxytryptamine receptor 6, sequence (P50406 whole entry): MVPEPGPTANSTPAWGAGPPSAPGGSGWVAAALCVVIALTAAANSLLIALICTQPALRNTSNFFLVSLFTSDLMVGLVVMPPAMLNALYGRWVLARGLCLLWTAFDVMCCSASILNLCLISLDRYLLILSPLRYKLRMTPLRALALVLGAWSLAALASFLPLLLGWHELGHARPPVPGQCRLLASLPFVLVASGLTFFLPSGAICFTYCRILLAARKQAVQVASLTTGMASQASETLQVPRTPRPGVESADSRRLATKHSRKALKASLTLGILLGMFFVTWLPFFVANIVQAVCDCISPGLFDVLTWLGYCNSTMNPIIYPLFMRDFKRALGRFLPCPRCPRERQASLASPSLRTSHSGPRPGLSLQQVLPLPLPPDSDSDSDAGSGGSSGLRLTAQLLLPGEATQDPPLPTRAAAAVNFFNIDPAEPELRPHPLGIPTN
In short: (§1)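 Membranes from sf9 cells expressing human 5-HT6 (14 µg/mL) or 5-HT7 (38 µg/mL) incubated 90 min at 27 °C with 2 nM [3H]LSD in 50 mM Tris-HCl containing 10 mM MgSO4 and 0.5 mM EDTA. Nonspecific binding defined with clozapine (10 and 250 µM).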

[7] = biological target: 5-hydroxytryptamine receptor 4 (Cavia porcellus) (UniProt O70528); assay: Displacement of [3H]GR-113808 from 5HT4 receptor in guinea pig striatum membrane at 10 nM; type: cell membranes
5-hydroxytryptamine receptor 4 (Cavia porcellus), sequence (O70528 whole entry): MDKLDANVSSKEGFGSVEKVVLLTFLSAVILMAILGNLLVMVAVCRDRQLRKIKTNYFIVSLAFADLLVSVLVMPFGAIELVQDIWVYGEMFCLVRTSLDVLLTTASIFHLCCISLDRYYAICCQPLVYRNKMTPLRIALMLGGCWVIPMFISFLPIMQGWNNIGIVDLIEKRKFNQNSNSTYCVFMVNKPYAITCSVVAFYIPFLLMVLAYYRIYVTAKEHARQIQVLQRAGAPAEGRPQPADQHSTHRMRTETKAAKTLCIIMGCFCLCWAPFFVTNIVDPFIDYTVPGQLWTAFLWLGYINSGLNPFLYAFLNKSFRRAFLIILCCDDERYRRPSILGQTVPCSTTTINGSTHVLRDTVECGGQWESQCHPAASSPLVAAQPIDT
In short: (§2)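 Guinea pig membranes (15 µg protein/mL) incubated 30 min at 37 °C with 0.6 nM [3H]GR113808 in 50 mM HEPES, pH 7.4, with fixed test concentrations. Nonspecific binding defined with 10 µM serotonin.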

[8] = biological target: 5-hydroxytryptamine receptor 1D (Rattus norvegicus, UniProt P28565); assay: Displacement of [3H]5OH-tryptamine rat recombinant 5HT1D receptor
5-hydroxytryptamine receptor 1D, sequence (P28565 whole entry): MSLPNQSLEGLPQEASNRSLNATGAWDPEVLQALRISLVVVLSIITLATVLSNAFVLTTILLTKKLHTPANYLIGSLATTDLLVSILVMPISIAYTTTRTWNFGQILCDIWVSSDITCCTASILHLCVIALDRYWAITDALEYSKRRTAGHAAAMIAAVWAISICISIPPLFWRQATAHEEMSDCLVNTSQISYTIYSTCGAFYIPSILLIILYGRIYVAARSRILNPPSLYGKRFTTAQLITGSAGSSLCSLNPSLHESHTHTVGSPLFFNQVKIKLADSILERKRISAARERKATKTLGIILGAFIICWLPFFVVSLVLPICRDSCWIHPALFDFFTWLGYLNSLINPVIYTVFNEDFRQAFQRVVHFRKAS

[9] = biological target: 5-hydroxytryptamine receptor 4 (Cavia porcellus, UniProt O70528); assay: Displacement of [3H]GR-113808 from 5HT4 receptor in guinea pig striatum membrane; type: cell membranes; in short: as §2
5-hydroxytryptamine receptor 4, sequence (O70528 whole entry): as the sequence (O70528 whole entry) above

Mus musculus [10] = assay: Acute toxicity in NMRI mouse assessed as behavioral changes at subtoxic <1/4 dose of LD50, ip by CNS activity test; type: organism-based, Central nervous system; conditions: in vivo
In short: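 Male NMRI mice (20–24 g) given ip drug in saline (10 mL/kg), groups of 4. Behavioural and neurological changes scored against controls by a standardized observation technique at 30 min, 3 h and 24 h post-dose. Approximate LD50 derived from deaths counted at 24 h.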

Mus musculus [11] = assay: Inhibition of scopolamine-induced immediate working memory deficit in NMRI mouse at 0.3 to 3 mg/kg, ip by Y-maze test; type: functional, organism-based
In short: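 Spontaneous alternation in male NMRI mice. Compound given ip in saline at 0.3, 1 and 3 mg/kg, 30 min before testing, alone or with scopolamine 1 mg/kg; four groups per dose (saline/saline, saline/scopolamine, compound/saline, compound/scopolamine). Alternation % = actual alternations / (total arm entries − 2) × 100.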

[12] = biological target: Alpha-2B adrenergic receptor (Homo sapiens, UniProt P18089); assay: Displacement of [3H]RX821002 form human recombinant alpha2B adrenergic receptor
Alpha-2B adrenergic receptor, sequence (P18089 whole entry): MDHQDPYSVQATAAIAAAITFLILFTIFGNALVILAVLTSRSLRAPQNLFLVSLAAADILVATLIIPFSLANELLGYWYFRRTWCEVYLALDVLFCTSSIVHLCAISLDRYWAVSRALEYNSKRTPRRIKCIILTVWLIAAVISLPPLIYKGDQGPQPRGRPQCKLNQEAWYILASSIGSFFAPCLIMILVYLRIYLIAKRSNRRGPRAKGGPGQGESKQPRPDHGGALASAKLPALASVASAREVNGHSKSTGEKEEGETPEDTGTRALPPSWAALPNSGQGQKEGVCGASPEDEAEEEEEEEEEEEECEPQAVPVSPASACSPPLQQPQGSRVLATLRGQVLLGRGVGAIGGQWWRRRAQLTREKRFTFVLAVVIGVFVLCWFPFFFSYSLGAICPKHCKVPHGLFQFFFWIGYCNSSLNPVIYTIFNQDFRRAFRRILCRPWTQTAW

[13] = biological target: 5-hydroxytryptamine receptor 7 (Homo sapiens, UniProt P34969); assay: Displacement of [3H]LSD form human recombinant 5HT7 receptor; in short: as §1
5-hydroxytryptamine receptor 7, sequence (P34969 whole entry): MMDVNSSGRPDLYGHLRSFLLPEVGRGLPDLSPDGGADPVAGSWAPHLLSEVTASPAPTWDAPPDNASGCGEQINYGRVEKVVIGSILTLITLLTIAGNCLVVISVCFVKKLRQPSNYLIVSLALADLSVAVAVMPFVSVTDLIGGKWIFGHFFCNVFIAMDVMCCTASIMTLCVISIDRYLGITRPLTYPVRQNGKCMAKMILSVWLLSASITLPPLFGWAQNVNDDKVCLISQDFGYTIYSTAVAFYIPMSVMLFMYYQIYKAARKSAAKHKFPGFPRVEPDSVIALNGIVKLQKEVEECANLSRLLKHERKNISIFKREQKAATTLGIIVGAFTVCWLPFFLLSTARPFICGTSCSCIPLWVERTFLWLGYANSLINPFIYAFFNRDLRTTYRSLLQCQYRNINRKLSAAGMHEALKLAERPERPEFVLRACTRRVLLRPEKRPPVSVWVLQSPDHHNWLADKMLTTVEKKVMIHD

[14] = biological target: Alpha-2C adrenergic receptor (Homo sapiens, UniProt P18825); assay: Displacement of [3H]RX821002 form human recombinant Alpha-2C adrenergic receptor
Alpha-2C adrenergic receptor, sequence (P18825 whole entry): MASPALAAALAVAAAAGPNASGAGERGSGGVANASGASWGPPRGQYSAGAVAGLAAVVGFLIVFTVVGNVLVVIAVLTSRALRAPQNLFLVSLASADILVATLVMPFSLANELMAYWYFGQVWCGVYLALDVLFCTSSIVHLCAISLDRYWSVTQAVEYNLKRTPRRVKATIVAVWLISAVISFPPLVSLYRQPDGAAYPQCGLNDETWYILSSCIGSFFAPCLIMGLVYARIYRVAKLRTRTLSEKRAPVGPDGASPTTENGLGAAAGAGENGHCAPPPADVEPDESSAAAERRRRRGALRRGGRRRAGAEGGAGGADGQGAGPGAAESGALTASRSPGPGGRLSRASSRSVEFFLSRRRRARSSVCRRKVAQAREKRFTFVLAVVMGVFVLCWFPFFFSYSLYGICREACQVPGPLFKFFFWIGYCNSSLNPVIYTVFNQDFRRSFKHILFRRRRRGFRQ

Mus musculus [15] = assay: Antinociceptive activity against acetic acid-induced writhing in NMRI mouse assessed as number of stretches at 0.01 mg/kg, ip by writhing test; type: functional; conditions: route intraperitoneal
In short: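 Groups of 8 male NMRI mice (20–24 g). Compound or reference given ip in saline (10 mL/kg) 15 min before ip 0.6% aqueous acetic acid (10 mL/kg). Stretches (back arching, pelvic rotation, hind-limb extension) counted over 10 min, beginning 10 min after acid. ANOVA + Fisher PLSD versus control.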

[16] = biological target: Alpha-2A adrenergic receptor (Homo sapiens, UniProt P08913); assay: Displacement of [3H]RX821002 form human recombinant alpha2A adrenergic receptor
Alpha-2A adrenergic receptor, sequence (P08913 whole entry): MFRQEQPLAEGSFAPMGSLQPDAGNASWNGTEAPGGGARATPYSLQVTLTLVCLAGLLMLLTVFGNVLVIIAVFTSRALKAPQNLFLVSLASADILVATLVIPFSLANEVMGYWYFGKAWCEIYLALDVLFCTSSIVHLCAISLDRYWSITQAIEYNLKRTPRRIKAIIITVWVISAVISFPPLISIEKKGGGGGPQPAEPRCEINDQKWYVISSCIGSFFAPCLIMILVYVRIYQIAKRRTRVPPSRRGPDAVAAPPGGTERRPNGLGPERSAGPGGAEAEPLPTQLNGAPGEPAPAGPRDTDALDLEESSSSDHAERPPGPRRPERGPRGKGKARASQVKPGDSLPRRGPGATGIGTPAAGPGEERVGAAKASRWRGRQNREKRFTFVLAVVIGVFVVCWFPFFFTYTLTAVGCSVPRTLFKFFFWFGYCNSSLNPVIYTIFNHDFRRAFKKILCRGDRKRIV

Mus musculus [17] = assay: Analgesic activity in NMRI mouse assessed as reaction time taken to lick fore paw at 0.01 to 1 mg/kg, ip by hot plate test; type: functional, organism-based
In short: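 Male NMRI mice (20–24 g), 10 per group, each pre-screened twice on a 55 °C plate (response required within 4–12 s). Compound given ip in saline (10 mL/kg) at 0.01, 0.1 and 1 mg/kg. Time to forepaw licking recorded 15 and 30 min post-injection; 30 s cutoff. ANOVA + Fisher PLSD.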

[18] = biological target: 5-hydroxytryptamine receptor 1B (Rattus norvegicus, UniProt P28564); assay: Displacement of [3H]5OH-tryptamine form 5HT1B receptor in rat cerebral cortex; type: tissue-based
5-hydroxytryptamine receptor 1B, sequence (P28564 whole entry): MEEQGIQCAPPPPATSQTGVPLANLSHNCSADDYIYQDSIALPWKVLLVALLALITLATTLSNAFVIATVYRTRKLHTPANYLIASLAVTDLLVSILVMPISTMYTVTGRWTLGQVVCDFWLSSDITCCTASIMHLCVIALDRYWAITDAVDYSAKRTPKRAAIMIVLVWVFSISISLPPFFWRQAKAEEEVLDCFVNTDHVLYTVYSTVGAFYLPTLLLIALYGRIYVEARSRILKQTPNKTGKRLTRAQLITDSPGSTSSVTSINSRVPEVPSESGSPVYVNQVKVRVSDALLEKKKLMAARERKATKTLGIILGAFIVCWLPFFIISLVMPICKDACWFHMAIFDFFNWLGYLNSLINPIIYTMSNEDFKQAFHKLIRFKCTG

Alpha-1D adrenergic receptor, sequence (P25100 whole entry): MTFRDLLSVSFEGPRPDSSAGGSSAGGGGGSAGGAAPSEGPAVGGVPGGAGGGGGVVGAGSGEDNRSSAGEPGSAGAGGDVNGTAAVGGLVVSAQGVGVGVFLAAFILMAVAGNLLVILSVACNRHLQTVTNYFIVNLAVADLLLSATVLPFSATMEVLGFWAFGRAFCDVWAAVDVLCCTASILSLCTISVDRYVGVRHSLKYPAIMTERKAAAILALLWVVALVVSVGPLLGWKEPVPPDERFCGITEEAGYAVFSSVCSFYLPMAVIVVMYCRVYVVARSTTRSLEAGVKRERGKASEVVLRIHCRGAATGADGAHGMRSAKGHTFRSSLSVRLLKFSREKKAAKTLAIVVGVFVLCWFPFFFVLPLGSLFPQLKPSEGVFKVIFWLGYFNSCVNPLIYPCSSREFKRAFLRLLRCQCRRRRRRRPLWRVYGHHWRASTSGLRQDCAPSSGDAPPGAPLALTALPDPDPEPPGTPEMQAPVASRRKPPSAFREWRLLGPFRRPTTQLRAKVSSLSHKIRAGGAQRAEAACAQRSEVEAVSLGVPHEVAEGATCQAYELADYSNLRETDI

CCCN1CCC(COc2nc3scc(C)c3n3cccc23)CC1
IC50 [1]: 0.204 µM
Activity [2]: 20%
IC50 [3]: 0.0724 µM
IC50 [4]: 0.145 µM
IC50 [5]: 5.01 µM
IC50 [6]: > 10 µM
inhibition [7]: 78%
IC50 [8]: 4.57 µM
Ki [9]: 0.00174 µM
Activity (Mus musculus [10]): Toxic
Activity (Mus musculus [11]): inactive
IC50 [12]: 0.955 µM
IC50 [13]: > 1 µM
IC50 [14]: 0.741 µM
Activity (Mus musculus [15]): 17.2
IC50 [16]: 0.891 µM
Activity (Mus musculus [17]): inactive
IC50 [18]: > 10 µM

From ChEMBL document CHEMBL1153939, “Novel antagonists of serotonin-4 receptors: synthesis and biological evaluation of pyrrolothienopyrazines” (Bioorg Med Chem, 2009)
